The source made the active and inactive calls. No cut-off for these calls is given here.
What was measured:
LN-229 [1] = experiment: Induction of cellular senescence in human LN229 cells assessed as increase in nuclear size at 10 uM incubated for 24 hrs by phase contrast microscopy; format: functional, cell-based
Procedure, shortened: (§1)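 LN229 and PC3 cells, 12×10^4 per well in 6-well plates, treated with 10 µM compound for 24 h. Senescence-associated β-gal staining: fixed in 2% formaldehyde/0.2% glutaraldehyde for 10 min at RT, stained with 1 mg/mL X-gal at 37 °C for 24 h without CO2. Blue cells counted in at least 10 fields at 10x and given as percent of total; four independent experiments. Morphology viewed by phase contrast at ×100.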

Granta-519 [2] = experiment: Antiproliferative activity against human GRANTA-519 cells assessed as reduction in cell viability incubated for 48 hrs by cell titer-glo assay; format: functional, cell-based; settings: Granta-519, 48 h
Procedure, shortened: (§2)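 Dose-response: cells plated, treated 24 h later for 48 h, then ATP measured by CellTiter-Glo luminescence. IC50 given as mean ± SD from three independent experiments, each in triplicate. Fibroblasts came from individuals. Cells were kept in RPMI or DMEM with 10% heat-inactivated FBS and penicillin/streptomycin at 37 °C, 5% CO2.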

[3] = Metal chelating activity assessed as Zn2+-compound complex formation by measuring stability constant for ZnL in 0.15M NaCl and hydroalcoholic solutions (H2O/EtOH 70:30) at 298.1K by potentiometric titration analysis
Procedure, shortened: (§3)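 Glass-electrode potentiometric titration with an Ag/AgCl reference in saturated KCl. The electrode was calibrated as an [H+] probe against standardized HCl with CO₂-free NaOH, using Gran's method (pKw 13.73(1)). Range was pH 2.0–11.0, with metal and ligand at 1×10⁻³ to 5×10⁻³ M in 1:1 ratio. At least two curves per compound were merged and fitted with HYPERQUAD.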

PC-3 [4] = experiment: Induction of cell morphological changes in human PC3 cells assessed as cell rounding at 10 uM incubated for 24 to 48 hrs by phase contrast microscopy; format: functional, cell-based
Procedure, shortened: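 LN229 and PC3 cells exposed to 10 µM compound for the indicated time-points, then imaged live by phase-contrast microscopy for morphology.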

[5] = Metal chelating activity assessed as Zn2+-compound complex formation by measuring stability constant for ZnL(OH) using pre-Zn2+-complexed compound (ZnL) in 0.15M NaCl and hydroalcoholic solutions (H2O/EtOH 70:30) at 298.1K by potentiometric titration analysis; procedure, shortened: as §3
Homo sapiens = organism: Homo sapiens; experiment: Induction of apoptosis in human UPN2 cells assessed as increase in caspase-3/7 activation at 10 uM incubated for 48 hrs by luminometric caspase-glo 3/7 assay; format: functional, cell-based
Procedure, shortened: (§4)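 Cells in RPMI or DMEM with 10% heat-inactivated FBS and penicillin/streptomycin, 37 °C, 5% CO2, treated with 10 µM compound for 48 h. Caspase-3 and caspase-7 activity read by luminescent Caspase-Glo 3/7 assay, reported as fold induction over untreated cells; mean ± SD of three independent experiments, each in triplicate.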

LN-229 [6] = experiment: Metal chelating activity in human LN229 cells assessed as decrease in intracellular concentration of labile zinc ions by measuring reduction in zinquin-Zn2+ complex formation incubated for 12 hrs followed by incubation with fluorophore-zinquin for 30 mins by spectrofluorometric analysis; format: cell-based
Procedure, shortened: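 LN229 cells were treated 12 h, trypsinized, pelleted and checked by Trypan Blue. Then 6x10⁶ cells in 1 mL PBS were loaded with Zinquin 25 μM for 30 min at 37 °C in the dark. Fluorescence was read at ex 370/em 475 nm with a 400–600 nm scan, normalized to cell number, untreated set to 100; four independent experiments.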

Granta-519 [7] = experiment: Induction of apoptosis in human GRANTA-519 cells assessed as increase in caspase-3/7 activation at 10 uM incubated for 48 hrs by luminometric caspase-glo 3/7 assay; format: functional, cell-based; procedure, shortened: as §4
PC-3 [8] = experiment: Induction of cellular senescence in human PC3 cells assessed as larger volume of cell at 10 uM incubated for 24 hrs by phase contrast microscopy; format: functional, cell-based; procedure, shortened: as §1
PC-3 [9] = experiment: Cell cycle arrest in human PC3 cells assessed as cell accumulation at G2/M phase at 10 uM incubated for 48 hrs by propidium iodide staining based flow cytometry analysis relative to control; format: functional
PC-3 [10] = experiment: Induction of apoptosis in human PC3 cells assessed as increase in caspase-3/7 activation at 10 uM incubated for 48 hrs by luminometric caspase-glo 3/7 assay; format: functional, cell-based; procedure, shortened: as §4
LN-229 [11] = experiment: Cell cycle arrest in human LN229 cells assessed as cell accumulation at G2/M phase at 10 uM incubated for 48 hrs by propidium iodide staining based flow cytometry analysis relative to control; format: functional
SW-620 = experiment: Antiproliferative activity against human SW620 cells assessed as reduction in cell viability at 10 uM incubated for 48 hrs by cell titer-glo assay; format: functional, cell-based
Procedure, shortened: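 Cells plated and treated 24 h later with 10 µM compound for 48 h; viable cells quantified by CellTiter-Glo ATP luminescence. Expressed as percentage of viable cells relative to untreated; mean ± SD of three independent experiments, each in triplicate.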

Z-138 = experiment: Antiproliferative activity against human Z138 cells assessed as reduction in cell viability incubated for 48 hrs by cell titer-glo assay; format: functional, cell-based; settings: Z-138, 48 h; procedure, shortened: as §2
PC-3 [12] = experiment: Antiproliferative activity against human PC3 cells assessed as reduction in cell viability at 10 uM incubated for 48 hrs in presence of Zn2+ ion by MTT assay; format: functional, cell-based
Procedure, shortened: (§5)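 LN229 and PC3 cells plated, then 24 h later given 10 µM compound with or without 15 µM ZnCl2, CuCl2, FeCl2 or FeCl3 for 48 h. Medium replaced, MTT (12 mM solution) added for 4 h, formazan dissolved in DMSO, absorbance read at 540 nm. Percent viable versus untreated; mean ± SD of three experiments in triplicate.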

PC-3 [13] = experiment: Induction of apoptosis in human PC3 cells assessed as increase in early and late apoptotic cells at 10 uM incubated for 72 hrs by annexin V-FITC and propidium iodide staining based flow cytometry analysis relative to control; format: functional
LN-229 [14] = experiment: Antiproliferative activity against human LN229 cells assessed as reduction in cell viability at 10 uM incubated for 48 hrs in presence of Zn2+ ion by MTT assay; format: functional, cell-based; procedure, shortened: as §5
[15] = Metal chelating activity assessed as Zn2+-compound complex formation by measuring stability constant for ZnL in 0.15M NaCl at 298.1K by potentiometric titration analysis; procedure, shortened: as §3
[16] = Metal chelating activity assessed as Zn2+-compound complex formation by measuring stability constant for ZnHL using pre-Zn2+-complexed compound (ZnL) in 0.15M NaCl at 298.1K by potentiometric titration analysis; procedure, shortened: as §3
[17] = Metal chelating activity assessed as Zn2+-compound complex formation by measuring stability constant for ZnL(OH) in 0.15M NaCl at 298.1K by potentiometric titration analysis; procedure, shortened: as §3
[18] = Metal chelating activity assessed as Zn2+-compound complex formation by measuring stability constant for ZnHL in 0.15M NaCl at 298.1K by potentiometric titration analysis; procedure, shortened: as §3
[19] = Metal chelating activity assessed as Zn2+-compound complex formation by measuring stability constant for ZnL(OH) using pre-Zn2+-complexed compound (ZnL) in 0.15M NaCl at 298.1K by potentiometric titration analysis; procedure, shortened: as §3

SMILES | Activity (LN-229 [1]) | IC50 (Granta-519 [2]) [µM] | Activity (PC-3 [4]) | Activity (Homo sapiens) | Activity (LN-229 [6]) | Activity (Granta-519 [7]) | Activity (PC-3 [8]) | Activity (PC-3 [9]) [%] | Activity (PC-3 [10]) | Activity (LN-229 [11]) [%] | Activity (SW-620) | IC50 (Z-138) [µM] | Activity (PC-3 [12]) | fold change (FC) (PC-3 [13]) | Activity (LN-229 [14]) | also measured
CN(CCNCc1ccccn1)CCNCc1ccccn1 | Active | 2.09 | Active | Active | Dose-dependent effect | Active | Active | 16 | Active | 20.2 | Active | 4.85 | inactive | 30 | inactive | log K [3]: 13.4; log K [5]: -10.6
c1ccc(CNCCN(CCNCc2ccccn2)Cc2ccc3ccccc3c2)nc1 | Active | 4.34 | Active | Active | Dose-dependent effect | Active | Active | 14.1 | Active | 14.4 | Active | 3.07 | inactive | 30 | inactive | log K [15]: 13; log K [16]: 3.65; log K [17]: 2.25; log K [18]: 16.7; log K [19]: -10.8

From ChEMBL document CHEMBL4376884, “Toward a Rational Design of Polyamine-Based Zinc-Chelating Agents for Cancer Therapies” (J Med Chem, 2020)
